In PMC11297572 (International Journal of Nanomedicine, 2024):
Converted amounts (≈) assume the structure as drawn. “Also recorded” adds a separate entry of the source.

Tests used:
Ki67 = experiment: Immunohistochemistry of Ki67 in tumor tissues; type: in vivo, nude mice; settings: tumor tissue after 21 days
Summary of the method: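 Tumors were taken at the end of the 21-day study and fixed in 4% paraformaldehyde for 24 h. They were dehydrated in absolute alcohol, paraffin-embedded and sectioned. Antigen retrieval was 5 min at high temperature in 0.01 M citrate buffer, pH 6.0. Primary antibody (1:200) was applied overnight at 4 °C, then secondary antibody for 30 min at 37 °C. Sections were developed with DAB, counterstained with hematoxylin and imaged. Scoring was blind.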

A549 cells [1] = experiment: Apoptosis of A549 cells; type: cell-based, human; settings: 24 h
A549 cells [2] = experiment: MTT growth inhibition of A549 cells; type: cell-based; settings: Homo sapiens
Summary of the method: (§1)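 Cells were grown in RPMI 1640 or DMEM with 10% FBS and 100 U/mL penicillin-streptomycin at 37 °C, 5% CO2. Log-phase cells were seeded at 3–5×10³ per well and cultured 24 h before graded drug concentrations were added. After 24 or 48 h exposure, MTT (5 mg/mL solution) was added for 3–4 h. Medium was removed, formazan dissolved in DMSO with 10 min shaking, and OD read at 490 nm. Growth inhibition rate was calculated from OD. Data are mean ± SD of triplicates.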

[3] = tested on: heart, liver, kidney and lung tissues; experiment: HE staining of organs; type: in vivo; settings: lung of nude mice after administration
[4] = tested on: A549 subcutaneous transplanted tumor; experiment: In vivo antitumor efficacy in tumor-bearing nude mice; settings: 21 days of administration
Summary of the method: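 The xenograft model used A549 cells. Treatment ran for 21 days with body weight tracked against the start of dosing; n = 5 per group. At the end, surviving mice were killed and tumors were excised and weighed to calculate tumor inhibition rate.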

H460 cells = experiment: MTT growth inhibition of H460 cells; type: cell-based; settings: Homo sapiens
Summary of the method: as §1

[5] = tested on: A549 subcutaneous transplanted tumor; experiment: HE staining of tumor tissues; type: in vivo, nude mice; settings: tumor tissue after 21 days
Summary of the method: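 Subcutaneous tumors were excised after 21 days of treatment once the surviving mice were killed. Tissue was washed twice in 0.9% saline, fixed in 4% paraformaldehyde, dehydrated, paraffin-embedded and sectioned. Sections were stained with hematoxylin and eosin and assessed for pathology. All procedures were done blind.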

IC50 (A549 cells [2]; A549, 24 h): 45.9 µg/mL (≈ 53.7 µM)
IC50 (A549 cells [2]; A549, 48 h): 31.7 µg/mL (≈ 37.1 µM)
IC50 (H460 cells; NCI-H460, 24 h): 49.3 µg/mL (≈ 57.7 µM)
IC50 (H460 cells; NCI-H460, 48 h): 39.4 µg/mL (≈ 46.1 µM)
SMILES: CC(=O)O[C@H]1C(=O)[C@@]2(C)[C@H]([C@H](OC(=O)c3ccccc3)[C@]3(O)C[C@H](OC(=O)[C@H](O)[C@@H](NC(=O)c4ccccc4)c4ccccc4)C(C)=C1C3(C)C)[C@]1(OC(C)=O)CO[C@@H]1C[C@@H]2O [PTX, paclitaxel]
expression of Ki67 in tumor tissues (Ki67): 45.88%
apoptosis rate (A549 cells [1]; A549, 5 μg/mL): 3.57%
apoptosis rate (A549 cells [1]; A549, 10 μg/mL): 7.34%
apoptosis rate (A549 cells [1]; A549, 20 μg/mL): 16.6%
pathological changes in organs (HE staining) [3]: pathological changes and tumor cell infiltration; also recorded: different degrees of pathological changes and necrosis in their hearts and livers
body weight change ([4]; nude mice): gradual
tumor inhibition rate ([4]; tumor-bearing nude mice): 29.95%
necrosis of tumor tissue (necrotic area) [5]: approximately 20%
